# Experimental data as given in ChEMBL document CHEMBL1132433, “6-Substituted 2-oxo-2H-1-benzopyran-3-carboxylic acid as a core structure for specific inhibitors of human leukocyte elastase” (J Med Chem, 1999).
# Legend:
# [1] = target: T1, Neutrophil elastase (Homo sapiens) (UniProt P08246); assay: Compound was evaluated for the kinetic parameter Ki/KI(1/M.1/S) by its ability to inhibit the HLE(Human Leukocyte Elastase) enzyme; No inactivation at 10 uM
# T1 sequence (whole entry): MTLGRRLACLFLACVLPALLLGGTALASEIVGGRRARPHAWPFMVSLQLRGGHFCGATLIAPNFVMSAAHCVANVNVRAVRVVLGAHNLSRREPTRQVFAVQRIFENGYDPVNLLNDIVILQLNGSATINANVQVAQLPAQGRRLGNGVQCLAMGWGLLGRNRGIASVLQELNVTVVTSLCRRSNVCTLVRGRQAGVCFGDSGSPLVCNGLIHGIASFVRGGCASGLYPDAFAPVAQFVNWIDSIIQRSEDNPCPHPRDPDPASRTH
# Summary of the method: (§1)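 HLE, active-site titrated, assayed with MeO-Suc-AAPV-p-NA in 0.1 M Hepes, 0.5 M NaCl, 0.1% Tween 80, pH 8.0, 10% DMSO, 25 °C. Preincubation method ([HLE]0 20 nM, [I]0 1-10 µM) or progress curves (30 nM enzyme, [S]0 100 µM, [I]0 0.05-70 µM), 405 nm. Constants reflect the initial inactivation step. ki, KI fitted.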
# [2] = target: Chymotrypsinogen A (Bos taurus) (UniProt P00766); assay: Evaluation of kinetic parameter Ki/KI(1/M.1/S) by its ability to inhibit the Alpha-CT (Bovine alpha-chymotrypsin) enzyme
# [3] = target: Prothrombin (Homo sapiens) (UniProt P00734); assay: Evaluation of kinetic parameter Ki/KI(1/M.1/S) by its ability to inhibit human thrombin.
# Summary of the method: (§2)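 Human thrombin, active-site titrated, with chromogenic substrate S-2238 in 0.01 M Hepes, 0.01 M Tris, 0.1 M NaCl, 0.1% PEG6000, pH 7.5, 10% DMSO, 25 °C. Preincubation method ([THR]0 1.45 nM, [I]0 1-10 µM) or progress curves ([THR]0 0.58 nM, [S]0 10 µM, [I]0 1-14 µM), absorbance at 405 nm. ki and KI fitted; ki/KI = kobs/[I] at low inhibitor.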
# [4] = target: T1, Neutrophil elastase (Homo sapiens); assay: Evaluation of kinetic parameter Ki/KI(1/M.1/S) by its ability to inhibit the HLE(Human Leukocyte Elastase) enzyme.; summary of the method: as §1
# [5] = target: Chymotrypsinogen A (Bos taurus) (UniProt P00766); assay: Evaluation of kinetic parameter Ki/KI(1/M.1/S) by its ability to inhibit the Alpha-CT (Bovine alpha-chymotrypsin) enzyme; No inactivation at 10 uM
# [6] = target: T1, Neutrophil elastase (Homo sapiens); assay: Evaluated for the kinetic parameter Ki/KI(1/M.1/S) by its ability to inhibit the HLE(Human Leukocyte Elastase) enzyme [ki(se-1) andKi(uM)]; summary of the method: as §1
# [7] = target: Chymotrypsinogen A (Bos taurus) (UniProt P00766); assay: Compound was evaluated for the kinetic parameter Ki/KI(1/M.1/S) by its ability to inhibit the Alpha-CT (Bovine alpha-chymotrypsin) enzyme [ki(se-1) andKi(uM)]
# [8] = target: Prothrombin (Homo sapiens) (UniProt P00734); assay: Compound was evaluated for the kinetic parameter Ki/KI(1/M.1/S) by its ability to inhibit human thrombin; summary of the method: as §2
# [9] = target: Chymotrypsinogen A (Bos taurus) (UniProt P00766); assay: Compound was evaluated for the kinetic parameter Ki/KI(1/M.1/S) by its ability to inhibit the Alpha-CT (Bovine alpha-chymotrypsin) enzyme.
# [10] = target: Chymotrypsinogen A (Bos taurus) (UniProt P00766); assay: Compound was evaluated for the kinetic parameter Ki/KI(1/M.1/S) by its ability to inhibit the Alpha-CT (Bovine alpha-chymotrypsin) enzyme[ki(se-1) andKi(uM)]
Compound,Ki/KI [2] [M⁻¹ s⁻¹],Ki/KI [3],Ki/KI [4] [M⁻¹ s⁻¹],Ki/KI [5],other results
O=C(Nc1cccnc1Cl)c1cc2cc(CCl)ccc2oc1=O,–,–,–,No inactivation,Ki/KI [1]: No inactivation
CC(C)(C)C(=O)OCc1ccc2oc(=O)c(C(=O)Oc3cncc(Cl)c3)cc2c1,–,No inactivation,95500,No inactivation,–
O=C(Oc1cncc(Cl)c1)c1cc2cc(CCl)ccc2oc1=O,–,–,–,–,Ki/KI [6]: 64600 M⁻¹ s⁻¹; Ki/KI [7]: 31000 M⁻¹ s⁻¹; Ki/KI [8]: 200 M⁻¹ s⁻¹
O=C(Oc1cncc(Cl)c1)c1cc2ccccc2oc1=O,–,No inactivation,32800,No inactivation,–
O=C(Oc1ccccc1)c1cc2cc(CCl)ccc2oc1=O,–,–,23,–,Ki/KI [9]: 100000 M⁻¹ s⁻¹; Ki/KI [8]: 200 M⁻¹ s⁻¹
CC(=O)OCc1ccc2oc(=O)c(C(=O)Oc3cncc(Cl)c3)cc2c1,–,No inactivation,107000,No inactivation,–
O=C(Nc1cccnc1)c1cc2cc(CCl)ccc2oc1=O,–,–,–,–,Ki/KI [1]: No inactivation
COc1ccc(NC(=O)c2cc3cc(CCl)ccc3oc2=O)cn1,–,–,–,No inactivation,Ki/KI [1]: No inactivation
CC(C)C(=O)OCc1ccc2oc(=O)c(C(=O)Oc3cncc(Cl)c3)cc2c1,–,No inactivation,45000,No inactivation,–
Cc1ccc2oc(=O)c(C(=O)Oc3cncc(Cl)c3)cc2c1,–,No inactivation,32500,No inactivation,–
O=C(Oc1cccnc1Br)c1cc2cc(CCl)ccc2oc1=O,–,–,–,–,Ki/KI [6]: 3000 M⁻¹ s⁻¹; Ki/KI [10]: 2700 M⁻¹ s⁻¹
Cc1cncc(OC(=O)c2cc3cc(CCl)ccc3oc2=O)c1,2500,No inactivation,1000,–,–
CCCC(=O)OCc1ccc2oc(=O)c(C(=O)Oc3cncc(Cl)c3)cc2c1,–,No inactivation,72700,No inactivation,–
NCc1ccc2oc(=O)c(C(=O)Oc3cncc(Cl)c3)cc2c1,–,No inactivation,9100,No inactivation,–
CCC(=O)OCc1ccc2oc(=O)c(C(=O)Oc3cncc(Cl)c3)cc2c1,–,No inactivation,62000,No inactivation,–
O=C(Oc1cncc(Cl)c1)c1cc2cc(Br)ccc2oc1=O,–,–,58000,No inactivation,–

# The next lines start with results.
Ki/KI [2] [M⁻¹ s⁻¹],Ki/KI [3],Ki/KI [4] [M⁻¹ s⁻¹],Ki/KI [5],Compound,other results
1000,No inactivation,–,–,Cc1ccc(OC(=O)c2cc3cc(CCl)ccc3oc2=O)cn1,Ki/KI [1]: No inactivation
2500,No inactivation,110,–,O=C(Oc1ccc(Cl)cn1)c1cc2cc(CCl)ccc2oc1=O,–
–,No inactivation,–,–,O=C(Oc1cccnc1)c1cc2cc(CCl)ccc2oc1=O,Ki/KI [6]: 770 M⁻¹ s⁻¹; Ki/KI [7]: 14800 M⁻¹ s⁻¹
3300,No inactivation,200,–,Cc1cccc(OC(=O)c2cc3cc(CCl)ccc3oc2=O)n1,–
4500,–,4000,–,O=C(Oc1cccnc1[N+](=O)[O-])c1cc2cc(CCl)ccc2oc1=O,–
1500,–,–,–,Cc1ccc(OC(=O)c2cc3cc(CCl)ccc3oc2=O)c([N+](=O)[O-])n1,Ki/KI [1]: No inactivation
107000,–,26000,–,O=C(Oc1cccc(Cl)n1)c1cc2cc(CCl)ccc2oc1=O,Ki/KI [8]: 7200 M⁻¹ s⁻¹
4300,–,3310,–,O=C(Oc1cccnc1Cl)c1cc2cc(CCl)ccc2oc1=O,–
5950,–,300,–,Cc1ccnc(OC(=O)c2cc3cc(CCl)ccc3oc2=O)c1,Ki/KI [8]: 3900 M⁻¹ s⁻¹
1670,–,420,–,O=C(Oc1ccccn1)c1cc2cc(CCl)ccc2oc1=O,Ki/KI [8]: 240 M⁻¹ s⁻¹
